Test results taken from ChEMBL document CHEMBL1165950, “Design and synthesis of new potent anticancer pyrazoles with high FLT3 kinase inhibitory selectivity” (Bioorg Med Chem, 2010).

Assays:
Type in all cases: functional
[1] = tested on: SW-620; assay: Cytotoxicity against human SW620 cells assessed as cell growth at 10 uM after 48 hrs by sulforhodamine B assay; settings: SW-620, 48 h, read-out: Activity
[2] = tested on: NCI-H460; assay: Cytotoxicity against human NCI-H460 cells assessed as cell growth at 10 uM; settings: read-out: Activity
Method in brief: (§1)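 NCI-60 screen: cells grown in RPMI 1640 with 5% FBS and 2 mM L-glutamine, plated at 5000–40,000 cells/well according to doubling time, and preincubated 24 h at 37 °C, 5% CO2. The single 10 µM dose (DMSO stock) was added, then incubated 48 h. Cells were TCA-fixed and stained with 0.4% SRB, read at 515 nm, and growth % calculated against time-zero and control plates.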

[3] = tested on: SK-OV-3; assay: Cytotoxicity against human SKOV3 cells assessed as cell growth at 10 uM after 48 hrs by sulforhodamine B assay; settings: SK-OV-3, 48 h, read-out: Activity
[4] = tested on: HCT-15; assay: Cytotoxicity against human HCT15 cells assessed as cell growth at 0.001 uM after 48 hrs by sulforhodamine B assay; settings: HCT-15, 48 h, read-out: Activity
[5] = tested on: NCI-H522; assay: Cytotoxicity against human NCI-H522 cells assessed as cell growth at 10 uM after 48 hrs by sulforhodamine B assay; settings: NCI-H522, 48 h, read-out: Activity
[6] = tested on: A498; assay: Cytotoxicity against human A498 cells assessed as cell growth at 100 nM after 48 hrs by sulforhodamine B assay; settings: A498, 48 h, read-out: Activity
Method in brief: (§2)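 NCI-60 five-dose screen. Cells were grown in RPMI 1640 with 5% FBS and 2 mM L-glutamine, plated at 5000–40,000 cells/well and preincubated for 24 h. Time-zero plates were TCA-fixed. DMSO-solubilized drug was added at five concentrations (10-fold or ½-log serial dilutions) for 48 h at 37 °C, 5% CO2. Cells were TCA-fixed, stained with 0.4% SRB and read at 515 nm. Percent growth used time-zero, control and test absorbances.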

[7] = tested on: HCT-15; assay: Cytotoxicity against human HCT15 cells assessed as cell growth at 0.01 uM after 48 hrs by sulforhodamine B assay; settings: HCT-15, 48 h, read-out: Activity
[8] = tested on: MDA-MB-468; assay: Cytotoxicity against human MDA-MB-468 cells assessed as cell growth at 10 uM after 48 hrs by sulforhodamine B assay; settings: MDA-MB-468, 48 h, read-out: Activity
[9] = tested on: EKVX; assay: Cytotoxicity against human EKVX cells assessed as cell growth at 10 uM; settings: read-out: Activity
Method in brief: (§3)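 Single-dose NCI-60 screen at 10 µM. Cells were grown in RPMI 1640 with 5% FBS and 2 mM L-glutamine, then treated for 48 h at 37 °C. Protein was measured by SRB staining with absorbance at 515 nm. Percentage growth was recorded, and inhibition percentage was calculated as 100 minus growth percentage.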

[10] = tested on: Malme-3M; assay: Growth inhibition of human MALME-3M cells after 48 hrs by sulforhodamine B assay; settings: for CC50: read-out: LC50 (the source's name)
Method in brief: (§4)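 NCI 60-cell screen, five-dose mode. Cells grown in RPMI 1640 with 5% FBS and 2 mM L-glutamine and plated at 5000-40,000 cells/well according to doubling time. After 24 h preincubation, a Tz plate was TCA-fixed. Five concentrations (10-fold or 1/2 log dilutions) were applied for 48 h at 37 °C. SRB staining read at 515 nm. IC50 taken from [(Ti-Tz)/(C-Tz)]×100 = 50.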

[11] = tested on: A549; assay: Cytotoxicity against human A549 cells assessed as cell growth at 100 nM after 48 hrs by sulforhodamine B assay; settings: A549, 48 h, read-out: Activity; method in brief: as §2
[12] = tested on: MDA-MB-435; assay: Cytotoxicity against human MDA-MB-435 cells assessed as cell growth at 100 nM after 48 hrs by sulforhodamine B assay; settings: MDA-MB-435, 48 h, read-out: Activity
[13] = Cytotoxicity against human Hs 578T cells assessed as cell growth at 10 uM; settings: read-out: Activity; method in brief: as §3
[14] = tested on: SN12C; assay: Cytotoxicity against human SN12C cells assessed as cell growth at 0.01 uM after 48 hrs by sulforhodamine B assay; settings: read-out: Activity
[15] = tested on: SK-MEL-28; assay: Cytotoxicity against human SK-MEL-28 cells assessed as cell growth at 10 uM; settings: read-out: Activity; method in brief: as §1
[16] = tested on: OVCAR-3; assay: Growth inhibition of human OVCAR-3 cells after 48 hrs by sulforhodamine B assay; settings: OVCAR-3, 48 h; for CC50: read-out: LC50 (the source's name); method in brief: as §4
[17] = tested on: HT-29; assay: Cytotoxicity against human HT-29 cells assessed as cell growth at 10 uM after 48 hrs by sulforhodamine B assay; settings: HT-29, 48 h, read-out: Activity
[18] = tested on: SK-OV-3; assay: Cytotoxicity against human SKOV3 cells assessed as cell growth at 0.001 uM after 48 hrs by sulforhodamine B assay; settings: SK-OV-3, 48 h, read-out: Activity
[19] = tested on: ACHN; assay: Cytotoxicity against human ACHN cells assessed as cell growth at 10 uM; settings: read-out: Activity; method in brief: as §3
[20] = tested on: IGROV-1; assay: Growth inhibition of human IGROV1 cells after 48 hrs by sulforhodamine B assay; settings: IGROV-1, 48 h; for CC50: read-out: LC50 (the source's name); method in brief: as §4
[21] = tested on: SR; assay: Cytotoxicity against human SR cells assessed as cell growth at 10 uM after 48 hrs by sulforhodamine B assay; settings: read-out: Activity
[22] = tested on: NCI-H322M; assay: Cytotoxicity against human NCI-H322M cells assessed as cell growth at 100 nM after 48 hrs by sulforhodamine B assay; settings: read-out: Activity
[23] = tested on: COLO 205; assay: Cytotoxicity against human COLO205 cells assessed as cell growth at 1 uM after 48 hrs by sulforhodamine B assay; settings: COLO 205, 48 h, read-out: Activity; method in brief: as §2
[24] = tested on: U-251; assay: Growth inhibition of human U251 cells after 48 hrs by sulforhodamine B assay; settings: U-251, 48 h; for CC50: read-out: LC50 (the source's name); method in brief: as §4
[25] = tested on: HOP-92; assay: Cytotoxicity against human HOP92 cells assessed as cell growth at 100 nM after 48 hrs by sulforhodamine B assay; settings: HOP-92, 48 h, read-out: Activity
[26] = tested on: SK-OV-3; assay: Cytotoxicity against human SKOV3 cells assessed as cell growth at 1 uM after 48 hrs by sulforhodamine B assay; settings: SK-OV-3, 48 h, read-out: Activity
[27] = Cytotoxicity against human Hs 578T cells assessed as cell growth at 10 uM after 48 hrs by sulforhodamine B assay; settings: read-out: Activity
[28] = tested on: OVCAR-3; assay: Cytotoxicity against human OVCAR-3 cells assessed as cell growth at 10 uM after 48 hrs by sulforhodamine B assay; settings: OVCAR-3, 48 h, read-out: Activity
[29] = tested on: SF-268; assay: Cytotoxicity against human SF268 cells assessed as cell growth at 100 nM after 48 hrs by sulforhodamine B assay; settings: SF-268, 48 h, read-out: Activity
[30] = tested on: SF-539; assay: Cytotoxicity against human SF539 cells assessed as cell growth at 0.001 uM after 48 hrs by sulforhodamine B assay; settings: SF-539, 48 h, read-out: Activity
[31] = tested on: SK-OV-3; assay: Cytotoxicity against human SKOV3 cells assessed as cell growth at 10 uM; settings: read-out: Activity; method in brief: as §1
[32] = tested on: HCT-15; assay: Cytotoxicity against human HCT15 cells assessed as cell growth at 10 uM after 48 hrs by sulforhodamine B assay; settings: HCT-15, 48 h, read-out: Activity

Row | SMILES | growth at 10 µM [1] | growth at 10 µM [2] | growth at 10 µM [3] | growth at 0.001 µM [4] | growth at 10 µM [5] | growth at 0.1 µM [6] | growth at 0.01 µM [7] | growth at 10 µM [8] | growth at 10 µM [9] | TGI [10] | CC50 [10] | growth at 0.1 µM [11] | growth at 0.1 µM [12] | growth at 10 µM [13] | growth at 0.01 µM [14] | growth at 10 µM [15] | GI50 [16] | TGI [16] | growth at 10 µM [17] | growth at 0.001 µM [18] | other results
1 | Cc1cc(O)cc(-c2nn(CC#N)cc2-c2ccnc(-c3ccc(N(C)C)cc3)c2)c1 | -33% | 25.6% | -38% | 86% | -57% | 92% | 92% | -61% | 71.6% | 39.2 µM | > 100 µM | 95% | 51% | 47.7% | 90% | 38.1% | 1.91 µM | 4.78 µM | -52% | 92% | GI50 [10]: 4.56 µM; CC50 [16]: 21.2 µM; growth at 10 µM [19]: 31.2%; GI50 [20]: 3.91 µM; TGI [20]: 24.8 µM; CC50 [20]: > 100 µM; growth at 10 µM [21]: 4%; growth at 0.1 µM [22]: 93%; growth at 1 µM [23]: -59%; GI50 [24]: 3.14 µM; TGI [24]: 12.9 µM; CC50 [24]: 61.3 µM; growth at 0.1 µM [25]: 73%; growth at 1 µM [26]: -11%; growth at 10 µM [27]: -32%; growth at 10 µM [28]: -70%; growth at 0.1 µM [29]: 90%; growth at 0.001 µM [30]: 97%; growth at 10 µM [31]: 18%; growth at 10 µM [32]: -39%
2 | Cc1cc(O)cc(-c2nn(CC#N)cc2-c2ccnc(-c3ccc(Oc4ccccc4)cc3)c2)c1 | -100% | 61.4% | -99% | 94% | -93% | 84% | 96% | -88% | 44.9% | 3.58 µM | 7.12 µM | 87% | 89% | 75.9% | 88% | 63.3% | 1.88 µM | 3.95 µM | -89% | 79% | GI50 [10]: 1.81 µM; CC50 [16]: 8.29 µM; growth at 10 µM [19]: 37.6%; GI50 [20]: 1.74 µM; TGI [20]: 3.75 µM; CC50 [20]: 8.07 µM; growth at 10 µM [21]: -12%; growth at 0.1 µM [22]: 95%; growth at 1 µM [23]: -94%; GI50 [24]: 1.61 µM; TGI [24]: 2.99 µM; CC50 [24]: 5.56 µM; growth at 0.1 µM [25]: 70%; growth at 1 µM [26]: 63%; growth at 10 µM [27]: -49%; growth at 10 µM [28]: -100%; growth at 0.1 µM [29]: 91%; growth at 0.001 µM [30]: 88%; growth at 10 µM [31]: 89.6%; growth at 10 µM [32]: -73%
3 | COc1cc(C)cc(-c2nn(CC#N)cc2-c2ccnc(-c3ccc(N(C)C)cc3)c2)c1 | 11% | 2.65% | -40% | 99% | -64% | -8% | 92% | -63% | 41% | > 100 µM | > 100 µM | 36% | -25% | 31.6% | 90% | 32.4% | 0.204 µM | 0.448 µM | -66% | 105% | growth at 10 µM [19]: 16%; GI50 [20]: 0.402 µM; TGI [20]: 30.1 µM; CC50 [20]: > 100 µM; growth at 10 µM [21]: 8%; growth at 0.1 µM [22]: 49%; growth at 1 µM [23]: -74%; GI50 [24]: 0.415 µM; TGI [24]: 5.86 µM; CC50 [24]: > 100 µM; growth at 0.1 µM [25]: 35%; growth at 1 µM [26]: -24%; growth at 10 µM [27]: -5%; growth at 10 µM [28]: -42%; growth at 0.1 µM [29]: 31%; growth at 0.001 µM [30]: 102%; growth at 10 µM [31]: 2.56%; growth at 10 µM [32]: -20%
